ChEMBL document CHEMBL4406880, “Design, synthesis, and bioactivity of dihydropyrimidine derivatives as kinesin spindle protein inhibitors” (Bioorg Med Chem, 2019)

Key:
Type in all cases: functional
[1] = tested on: HCT-116; assay: Growth inhibition of human HCT116 cells incubated for 48 hrs by sulforhodamine B assay; settings: HCT-116, 48 h
How it was run: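 NCI-60 five-dose mode: five tenfold dilutions (0.01, 0.1, 1, 10, 100 µM) are applied for 48 h to cells in RPMI 1640 with 5% FBS at 37 °C. Endpoint is TCA fixation with sulforhodamine B read at 515 nm. % growth comes from the 0 h and control absorbances. GI50 is the concentration giving a 50% reduction in net cell growth.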

[2] = tested on: M14; assay: Growth inhibition of human M14 cells incubated for 48 hrs by sulforhodamine B assay; settings: M14, 48 h
How it was run: (§1)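 NCI-60 five-dose SRB assay in RPMI 1640 with 5% FBS, 37 °C, 5% CO2. Compound given at five tenfold dilutions, 0.01–100 µM, for 48 h. Adherent cells fixed with TCA, suspension cells with 16% final TCA. Bound SRB read at 515 nm and growth calculated against time-zero and untreated controls. GI50 taken from dose–response curves as the concentration giving a 50% decrease in net cell growth.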

[3] = tested on: MDA-MB-435; assay: Growth inhibition of human MDA-MB-435 cells incubated for 48 hrs by sulforhodamine B assay; settings: MDA-MB-435, 48 h; how it was run: as §1
[4] = tested on: IGROV-1; assay: Growth inhibition of human IGROV1 cells incubated for 48 hrs by sulforhodamine B assay; settings: IGROV-1, 48 h; how it was run: as §1
[5] = tested on: SNB-75; assay: Cell cycle arrest in human SNB75 cells assessed as accumulation in S phase at 2 uM incubated for 24 hrs by propidium iodide based flow cytometry (reference value: 33.92 %)
How it was run: (§2)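 SNB-75 cells were exposed to 2 µM for 24 h at 37 °C, 5% CO2, then washed with PBS and fixed in 70% ethanol on ice for 15 min. They were stained 1 h at room temperature with 50 µg/mL propidium iodide, 0.1 mg/mL RNase A and 0.05% Triton X-100. DNA content was read by flow cytometry to give the % of cells in pre-G1, G0/G1, S and G2/M.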

[6] = tested on: SNB-75; assay: Cell cycle arrest in human SNB75 cells assessed as accumulation in G2/M phase at 2 uM incubated for 24 hrs by propidium iodide based flow cytometry (reference value: 10.46 %); how it was run: as §2
[7] = tested on: HCT-15; assay: Growth inhibition of human HCT15 cells assessed as cell viability at 100 uM incubated for 48 hrs by sulforhodamine B assay; settings: HCT-15, 48 h, read-out: Activity
[8] = tested on: NCI-H226; assay: Growth inhibition of human NCI-H226 cells assessed as cell viability at 100 uM incubated for 48 hrs by sulforhodamine B assay; settings: NCI-H226, 48 h, read-out: Activity
[9] = tested on: BT-549; assay: Growth inhibition of human BT549 cells assessed as cell viability at 1 uM incubated for 48 hrs by sulforhodamine B assay; settings: BT-549, 48 h, read-out: Activity
[10] = tested on: CAKI-1; assay: Growth inhibition of human Caki1 cells assessed as cell viability at 1 uM incubated for 48 hrs by sulforhodamine B assay; settings: CAKI-1, 48 h, read-out: Activity
[11] = tested on: OVCAR-8; assay: Growth inhibition of human OVCAR8 cells assessed as cell viability at 1 uM incubated for 48 hrs by sulforhodamine B assay; settings: OVCAR-8, 48 h, read-out: Activity
[12] = tested on: UACC-257; assay: Growth inhibition of human UACC257 cells assessed as cell viability at 1 uM incubated for 48 hrs by sulforhodamine B assay; settings: UACC-257, 48 h, read-out: Activity
[13] = tested on: SNB-75; assay: Growth inhibition of human SNB75 cells assessed as cell viability at 1 uM incubated for 48 hrs by sulforhodamine B assay; settings: SNB-75, 48 h, read-out: Activity
[14] = tested on: HCT-15; assay: Growth inhibition of human HCT15 cells assessed as cell viability at 1 uM incubated for 48 hrs by sulforhodamine B assay; settings: HCT-15, 48 h, read-out: Activity
[15] = tested on: HOP-62; assay: Growth inhibition of human HOP62 cells assessed as cell viability at 1 uM incubated for 48 hrs by sulforhodamine B assay; settings: HOP-62, 48 h, read-out: Activity
[16] = tested on: SR; assay: Growth inhibition of human SR cells assessed as cell viability at 1 uM incubated for 48 hrs by sulforhodamine B assay; settings: read-out: Activity
[17] = tested on: OVCAR-8; assay: Growth inhibition of human OVCAR8 cells assessed as cell viability at 0.1 uM incubated for 48 hrs by sulforhodamine B assay; settings: OVCAR-8, 48 h, read-out: Activity
[18] = tested on: IGROV-1; assay: Growth inhibition of human IGROV1 cells assessed as cell viability at 0.1 uM incubated for 48 hrs by sulforhodamine B assay; settings: IGROV-1, 48 h, read-out: Activity
[19] = tested on: DU-145; assay: Growth inhibition of human DU145 cells assessed as cell viability at 0.001 uM incubated for 48 hrs by sulforhodamine B assay relative to control; settings: DU-145, 48 h, read-out: Activity
[20] = tested on: OVCAR-4; assay: Growth inhibition of human OVCAR4 cells assessed as cell viability at 0.001 uM incubated for 48 hrs by sulforhodamine B assay relative to control; settings: OVCAR-4, 48 h, read-out: Activity
[21] = tested on: SNB-75; assay: Growth inhibition of human SNB75 cells assessed as cell viability at 0.001 uM incubated for 48 hrs by sulforhodamine B assay relative to control; settings: SNB-75, 48 h, read-out: Activity
[22] = tested on: SNB-19; assay: Growth inhibition of human SNB19 cells assessed as cell viability at 0.001 uM incubated for 48 hrs by sulforhodamine B assay relative to control; settings: SNB-19, 48 h, read-out: Activity
[23] = tested on: SF-539; assay: Growth inhibition of human SF539 cells assessed as cell viability at 0.001 uM incubated for 48 hrs by sulforhodamine B assay relative to control; settings: SF-539, 48 h, read-out: Activity
[24] = tested on: HCC 2998; assay: Growth inhibition of human HCC2998 cells assessed as cell viability at 0.001 uM incubated for 48 hrs by sulforhodamine B assay relative to control; settings: HCC 2998, 48 h, read-out: Activity
[25] = tested on: TK-10; assay: Growth inhibition of human TK10 cells assessed as cell viability at 100 uM incubated for 48 hrs by sulforhodamine B assay; settings: TK-10, 48 h, read-out: Activity
[26] = tested on: DU-145; assay: Growth inhibition of human DU145 cells assessed as cell viability at 100 uM incubated for 48 hrs by sulforhodamine B assay; settings: DU-145, 48 h, read-out: Activity

CC1=C(C(=O)OCc2ccccc2)C(c2ccc3c(c2)OCO3)n2c(nc3ccccc32)N1 (racemic)
GI50 ([1]; read-out: GI50): 470 nM | LC50 ([1]; read-out: LC50): > 100000 nM | TGI ([1]; read-out: TGI): > 100000 nM | GI50 ([1]; read-out: pGI50 (converted)): 479 nM | LC50 ([1]; read-out: pLC50 (converted)): > 100000 nM | TGI ([1]; read-out: pTGI): > 100000 nM | GI50 ([2]; read-out: GI50): 460 nM | LC50 (50% net cell kill) ([2]; read-out: LC50): > 100000 nM | TGI ([2]; read-out: TGI): > 100000 nM | GI50 ([2]; read-out: pGI50 (converted)): 468 nM | LC50 (50% net cell kill) ([2]; read-out: pLC50 (converted)): > 100000 nM | TGI ([2]; read-out: pTGI): > 100000 nM | GI50 ([3]; read-out: GI50): 80 nM | LC50 ([3]; read-out: LC50): > 100000 nM | TGI ([3]; read-out: TGI): 350 nM | GI50 ([3]; read-out: pGI50 (converted)): 85.1 nM | LC50 ([3]; read-out: pLC50 (converted)): > 100000 nM | TGI ([3]; read-out: pTGI (converted)): 347 nM | GI50 ([4]; read-out: GI50): 620 nM | CC50 ([4]; read-out: LC50 (the source's name)): > 100000 nM | TGI ([4]; read-out: TGI): > 100000 nM | GI50 ([4]; read-out: pGI50 (converted)): 617 nM | CC50 ([4]; read-out: pLC50 (the source's name) (converted)): > 100000 nM | TGI ([4]; read-out: pTGI): > 100000 nM | Activity [5]: 27.89% | Activity [6]: 37.59% | viability at 100 µM [7]: 19% | viability at 100 µM [8]: 64% | viability at 1 µM [9]: 49% | viability at 1 µM [10]: 20% | viability at 1 µM [11]: 38% | viability at 1 µM [12]: 50% | viability at 1 µM [13]: -8% | viability at 1 µM [14]: 25% | viability at 1 µM [15]: 44% | viability at 1 µM [16]: 52% | viability at 0.1 µM [17]: 97% | viability at 0.1 µM [18]: 93% | viability at 0.001 µM [19]: 102% | viability at 0.001 µM [20]: 82% | viability at 0.001 µM [21]: 61% | viability at 0.001 µM [22]: 94% | viability at 0.001 µM [23]: 91% | viability at 0.001 µM [24]: 92% | viability at 100 µM [25]: 68% | viability at 100 µM [26]: 41%
